The IC50 is the concentration that inhibits the measured activity by half. A word on the Kd: it is the concentration at which binding is half-saturated. Higher therefore signals weaker binding.

The target of test [1] is T1, TtClpP (Thermus thermophilus, UniProt Q5SKM8). In words: TAMRA-FP labeling of TtClpP active-site serines. Type of test: biochemical. The note with it: TAMRA-FP 5 μM, TtClpP 1 mg/ml, bortezomib 100 μM.
Another test concerns the target EcClpP (Escherichia coli, UniProt P0A6G7). In words: EcClpP peptidase activity, PKMamc degradation. Type of test: biochemical. A digest of the protocol:
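Purified E. coli ClpP was mixed in 50 mM Hepes (pH 7.6) and 50 mM NaCl with the fluorogenic tripeptide PKMamc (100 μM working concentration) and test compound, or a matching DMSO volume. AMC release was read at 340-nm excitation and 462-nm emission at defined intervals. An apparent IC50 was derived from peptidase activity.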

The target in test [2] is T1, TtClpP. In words: FITC-casein degradation by TtClpP. Particulars: TtClpP 0.1 μM complex. The class given is biochemical. A digest of the protocol: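 FITC-casein, passed over a G25 column to remove free fluorescein, was used at 0.15 μM with TtClpP14 (0.1 μM). Test compound was added at a range of concentrations. Fluorescence rise was monitored at 440-nm excitation, 509-nm emission and 495-nm cutoff. Initial degradation rates after temperature equilibration were plotted against compound concentration.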

The target of test [3] is T1, TtClpP. In words: FtsZ degradation by TtClpP, SDS-gel electrophoresis. The class given is biochemical. Particulars: 200 μM and 2 mM bortezomib, 37°C, TtClpP 1 μM complex. An outline of the steps: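 Purified intrinsically disordered E. coli FtsZ (20 μM) was incubated at 37°C with TtClpP14 (1 μM) and the stated test-compound concentrations. Aliquots were withdrawn at set time points and resolved on a 15% SDS gel to follow FtsZ loss.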

The next test has as its target TtClpP with TtClpX (Thermus thermophilus, UniProt Q5SKM8). In words: TtClpP peptidase activity in the presence of TtClpX. Type of test: biochemical. A digest of the protocol: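 N-terminally truncated TtClpX and TtClpP were expressed in E. coli BL21RIL and purified by NiNTA and SEC. Concentrations are given as hexamer and tetradecamer. TtClpP (0.1 μM complex) was mixed with TtClpX at varying ClpX6/ClpP14 molar ratios in 50 mM Hepes (pH 7.6) and 50 mM NaCl, without or with 10 μM test compound. PKMamc hydrolysis was read at 340/462 nm, at 60°C unless otherwise indicated. The ratio giving half-maximal activation was derived from activation plotted against molar ratio.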

Test [4] has as its target T1, TtClpP. In words: Isothermal titration calorimetry fitted to the MWC model. The class given is binding. A digest of the protocol: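 TtClpP (10 μM, cell) was titrated with test compound (1.4 mM, syringe) in 50 mM Hepes (pH 7.6) and 50 mM NaCl at 25°, 35° and 45°C. Solutions were degassed. Each run used 19 injections 150 s apart with stirring at 750 rpm, in replicates. Integrated heats were fitted by nonlinear least squares to an MWC model with 14 identical single-site subunits. The fit gave KR, KT, γ, enthalpies and active fraction N.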
For orientation: In ITC the heat of successive injections is recorded.

The target of test [5] is T1, TtClpP. In words: Dynamic light scattering, hydrodynamic radius of TtClpP. Particulars: 5 mM bortezomib; for hydrodynamic radius Rhyd of TtClpP: TtClpP 3 μM. A digest of the protocol:
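TtClpP (3 μM) was measured in 100 mM tris (pH 8.5), 100 mM NaCl and 5% glycerol, with no additive or with 5 mM bortezomib added, at 25° or 45°C. Each condition was run in triplicate, three times for each of two TtClpP samples. Hydrodynamic radius is the average of these replicates.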

Test [6] concerns the target T1, TtClpP. In words: Solution-state methyl NMR of Ile-δ1-CH3-labeled TtClpP. The class given is binding. Particulars: 2 mM bortezomib, TtClpP 250 μM, 60°C. A digest of the protocol:
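Uniformly 2H,15N-labelled TtClpP carrying Ile-δ1-13CH3 labels, and its S97A mutant, were used. Protein was expressed in D2O and refolded from urea-solubilised inclusion bodies by NiNTA and SEC. Protein (250 μM) was mixed with 2 mM test compound or the DMSO equivalent in 100 mM tris (pH 8.5), 100 mM NaCl and 5% glycerol. 2D SOFAST-methyl-TROSY spectra were recorded at 700 MHz and 60°C, for 10–120 min per sample.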

The target of a further test is S97A TtClpP (Thermus thermophilus, UniProt Q5SKM8, S97A). Type of test: binding. The note with it: 2 mM bortezomib, S97A TtClpP 250 μM, 60°C.
The target of test [7] is T1, TtClpP. In words: MAS solid-state NMR chemical shift perturbations. Type of test: binding. Particulars: 10 mM bortezomib, sedimented TtClpP.
Test [8] addresses T2, MtbClpP1P2 complex (Mycobacterium tuberculosis, UniProt P9WPC3+P9WPC5). In words: MtbClpP1P2 peptidase activity. The class given is biochemical.
The test system of another test is MtbClpXP1P2 complex. Particulars: in vivo cell screen; cited from earlier work.
Another test relates to proteasome. Particulars: cited from earlier work.
Test [9] has as its target T1, TtClpP. In words: TtClpP peptidase activity, PKMamc degradation. Type of test: biochemical. The note with it: Fig. 1B.
Test [10] concerns the target T2, MtbClpP1P2 complex. Particulars: cited from earlier work.
The mark [11] stands for this setting: 35°C, absolute error 0.3 kcal/mol.
[12] abbreviates: 45°C, absolute error 0.3 kcal/mol.

“And” between values parts separate entries of the source, which are not always exact repeats. Identical values can stand only once.

Take `O=c1oc(Cl)c(Cl)c2ccccc12` [DCC, dichloroisocoumarin]: the “TAMRA-FP labeling of TtClpP” value at TtClpP [1] is on record as “reduced the amount of TAMRA bound to ClpP”.
On EcClpP, `CC(C)C[C@H](NC(=O)[C@H](Cc1ccccc1)NC(=O)c1cnccn1)B(O)O` [bortezomib] showed an IC50 of 1.6 µM. In addition, the “concentration dependence of FITC-casein degradation activation” value on TtClpP [2] was “linear and no reduction of the activation was observed up to 100 μM”. Besides, the “effect on FITC-casein degradation” value on TtClpP [2] (FITC-casein 0.15 μM) is reported as “a striking activation was observed”. Besides, the “FtsZ degradation by TtClpP” value on TtClpP [3] is on record as “degradation of FtsZ was observed”. The “effect on TtClpP peptidase activity in the presence of ClpX” value at TtClpP with TtClpX (bortezomib 10 μM, PKM-amc 100 μM) was “acted as an inhibitor”. Also, the “ClpX6/ClpP14 ratio at half-maximal peptidase activity” value at TtClpP with TtClpX (bortezomib-loaded TtClpP, bortezomib 10 μM) is 2.4 ± 0.3 and 2.4. The “TtClpX6 concentration at half-maximal activation” value at TtClpP with TtClpX (in the presence of bortezomib, ratio 2.4) was 120 nM. The “TAMRA-FP labeling of TtClpP” value at TtClpP [1] is “failed to observe any increase of TAMRA-FP labeling”. Besides, the “KT, association constant for the tense state” value on TtClpP [4] (25°C) was “No apparent cooperativity”; on TtClpP [4] (35°C, relative error 30%), 28000 M⁻¹; on TtClpP [4] (45°C, relative error 30%), 25000 M⁻¹. Besides, the entries for the “N, fraction of active or binding-competent protein” value at TtClpP [4] (25°C), at TtClpP [4] (35°C) and on TtClpP [4] (45°C) were 0.97, 0.97 and 1.00, respectively. Moreover, the “ΔHT, binding enthalpy of the T state” value is “No apparent cooperativity” on TtClpP [4] (25°C), -0.1 kcal/mol at TtClpP [4] (setting [11]) and -0.3 kcal/mol at TtClpP [4] (setting [12]). Besides, the “ΔHγ, conformational enthalpy between R and T conformations” value at TtClpP [4] (25°C) is “No apparent cooperativity”; on TtClpP [4] (setting [11]) it was -0.3 kcal/mol; at TtClpP [4] (setting [12]) it was -0.2 kcal/mol. Moreover, the “γ, equilibrium constant between R and T conformations in the absence of the ligand” value on TtClpP [4] (25°C) is “No apparent cooperativity”; on TtClpP [4] (35°C, relative error 30%), 3.3. Besides, the “ΔHR, binding enthalpy of the R state” value was -0.5 kcal/mol at TtClpP [4] (25°C, absolute error 0.3 kcal/mol); -0.9 kcal/mol at TtClpP [4] (setting [11]); -1.5 kcal/mol on TtClpP [4] (setting [12]). For the same compound, on TtClpP [4] (45°C, relative error 30%), the “KR, association constant for the relaxed state” value stood at 65000 M⁻¹. Besides, the Kd at TtClpP [4] (Kd,R = KR^−1, R state, higher affinity) worked out at 15 µM; at TtClpP [4] (Kd,T = KT^−1, T state, lower affinity), 40 µM. The “free bortezomib concentration at the R↔T crossover point” value on TtClpP [4] (R and T equally populated, MWC model) is “around 2 μM”. For the same compound, on TtClpP [5], the “increase in Rhyd of TtClpP on addition of bortezomib” value is listed as “approximately 8 Å”. Besides, the “hydrodynamic radius Rhyd of TtClpP” value on TtClpP [5] (25°C) is 6.673 ± 0.192 nm and 6.67 nm; on TtClpP [5] (45°C), 6.702 ± 0.176 nm. Besides, on TtClpP [6], the “binding to wild-type TtClpP by spectral changes” value is given as “unambiguously confirms binding”. Further, at S97A TtClpP, the “spectral changes of the S97A mutant” value is “no spectral changes were observed”. Moreover, the “chemical shift perturbations on addition of bortezomib” value on TtClpP [7] was “bortezomib interacts with the active site”. Further, the “effect on MtbClpP1P2 peptidase activity” value on MtbClpP1P2 complex [8] is on record as “could also activate the peptidase activity of the MtbClpP1P2 complex”. The “effect on GFPssrA degradation by the MtbClpXP1P2 complex” value in the test with MtbClpXP1P2 complex is “inhibitor of GFPssrA degradation”. For the same compound, the “affinity for the chymotrypsin-like sites of the proteasome” value in the test with proteasome is “nanomolar affinity”. The “effect on the chymotrypsin site of the proteasome” value with proteasome is reported as “inhibits efficiently”. In addition, in the test on proteasome, the “effect on the trypsin site of the proteasome” value is “paradoxical activation”.
For `NC(N)=O` [urea], the “TAMRA-FP labeling of TtClpP” value at TtClpP [1] was “reduced the amount of TAMRA bound to ClpP”.
Regarding Bz-LL, the “activation of TtClpP peptidase activity compared with bortezomib” value on TtClpP [9] is recorded as “capable to activate TtClpP, albeit with lower efficiency”. For the same compound, on MtbClpP1P2 complex [10], the “activation of MtbClpP1P2” value is “most potent of these activators in Mtb”.
